The source made the active and inactive calls. The rule behind the calls is not given here.
Experiments:
[1] = molecular target: Topoisomerase IV (Staphylococcus aureus) (UniProt P0C1U9+P0C1S7); experiment: Inhibition of Staphylococcus aureus DNA topoisomerase 4 using supercoiled pNO1 plasmid DNA as substrate assessed as enzyme residual activity at 10 uM incubated for 30 mins by fluorescence assay relative to control; type: protein-complex assay
[2] = molecular target: DNA gyrase (Staphylococcus aureus) (UniProt P0A0K8+P20831); experiment: Inhibition of Staphylococcus aureus DNA gyrase using relaxed pNO1 plasmid DNA as substrate assessed as enzyme residual activity at 10 uM incubated for 30 mins by fluorescence assay relative to control; type: protein-complex assay
Escherichia coli [3] = experiment: Antibacterial activity against Escherichia coli ATCC 25922 assessed as reduction in bacterial growth at 50 uM incubated for 24 hrs by broth microdilution assay relative to control; type: functional
In short: (§1)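 Clinical control strains kept on cation-adjusted Mueller Hinton agar slants. Before the assay, suspensions were grown in cation-adjusted Mueller Hinton broth at 37 °C for 16–20 h at 100 rpm. Broth microdilution in 96-well format followed CLSI guidelines. Each compound was tested at 50 μM, and the result was expressed as percentage inhibition of bacterial growth.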

Staphylococcus aureus = experiment: Antibacterial activity against Staphylococcus aureus ATCC 25923 assessed as bacterial growth at 50 uM incubated for 24 hrs by broth microdilution assay; type: functional, organism-based; in short: as §1
Enterococcus faecalis = experiment: Antibacterial activity against Enterococcus faecalis ATCC 29212 assessed as reduction in bacterial growth at 50 uM incubated for 24 hrs by broth microdilution assay relative to control; type: functional; in short: as §1
DNA gyrase [4] = molecular target: DNA gyrase (Escherichia coli, UniProt P0AES4+P0AES6); experiment: Inhibition of Escherichia coli DNA gyrase using relaxed pNO1 plasmid DNA as substrate incubated for 30 mins by fluorescence assay; type: protein-complex assay
Escherichia coli [5] = experiment: Inhibition of Escherichia coli DNA topoisomerase 4 using supercoiled pNO1 plasmid DNA as substrate assessed as enzyme residual activity at 10 uM incubated for 30 mins by fluorescence assay relative to control
Pseudomonas aeruginosa = experiment: Antibacterial activity against Pseudomonas aeruginosa ATCC 27853 assessed as bacterial growth at 50 uM incubated for 24 hrs by broth microdilution assay; type: functional, organism-based; in short: as §1
DNA gyrase [6] = molecular target: DNA gyrase (Staphylococcus aureus, UniProt P0A0K8+P20831); experiment: Inhibition of Staphylococcus aureus DNA gyrase using relaxed pNO1 plasmid DNA as substrate incubated for 30 mins by fluorescence assay; type: protein-complex assay
[7] = Inhibition of Escherichia coli DNA topoisomerase 4 using supercoiled pNO1 plasmid DNA as substrate incubated for 30 mins by fluorescence assay
Topoisomerase IV = Topoisomerase IV (Staphylococcus aureus, UniProt P0C1S7+P0C1U9); experiment: Inhibition of Staphylococcus aureus DNA topoisomerase 4 using supercoiled pNO1 plasmid DNA as substrate incubated for 30 mins by fluorescence assay; type: protein-complex assay
[8] = molecular target: DNA gyrase (Escherichia coli) (UniProt P0AES6+P0AES4); experiment: Inhibition of Escherichia coli DNA gyrase using relaxed pNO1 plasmid DNA as substrate assessed as enzyme residual activity at 10 uM incubated for 30 mins by fluorescence assay relative to control; type: protein-complex assay

Chain of DNA gyrase (Staphylococcus aureus, UniProt P0A0K8+P20831) (P0A0K8 whole entry): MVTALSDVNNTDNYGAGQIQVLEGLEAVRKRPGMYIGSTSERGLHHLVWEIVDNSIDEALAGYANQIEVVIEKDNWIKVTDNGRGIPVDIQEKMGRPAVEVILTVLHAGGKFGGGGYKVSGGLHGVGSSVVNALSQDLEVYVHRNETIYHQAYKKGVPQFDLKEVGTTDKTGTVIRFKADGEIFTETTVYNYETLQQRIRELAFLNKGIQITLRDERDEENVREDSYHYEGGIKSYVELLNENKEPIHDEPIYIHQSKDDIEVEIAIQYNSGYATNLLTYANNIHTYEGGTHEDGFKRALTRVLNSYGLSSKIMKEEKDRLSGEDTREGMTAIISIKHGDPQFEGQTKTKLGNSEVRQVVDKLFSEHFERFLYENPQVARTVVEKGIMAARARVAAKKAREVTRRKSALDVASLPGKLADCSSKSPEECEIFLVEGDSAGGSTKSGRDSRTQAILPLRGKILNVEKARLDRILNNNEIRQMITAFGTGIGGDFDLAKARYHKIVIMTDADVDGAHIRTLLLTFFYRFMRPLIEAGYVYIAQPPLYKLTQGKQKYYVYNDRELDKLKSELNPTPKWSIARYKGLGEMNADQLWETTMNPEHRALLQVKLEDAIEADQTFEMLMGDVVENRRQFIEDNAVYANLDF
Chain of DNA gyrase (Staphylococcus aureus, UniProt P0A0K8+P20831) (P20831 whole entry): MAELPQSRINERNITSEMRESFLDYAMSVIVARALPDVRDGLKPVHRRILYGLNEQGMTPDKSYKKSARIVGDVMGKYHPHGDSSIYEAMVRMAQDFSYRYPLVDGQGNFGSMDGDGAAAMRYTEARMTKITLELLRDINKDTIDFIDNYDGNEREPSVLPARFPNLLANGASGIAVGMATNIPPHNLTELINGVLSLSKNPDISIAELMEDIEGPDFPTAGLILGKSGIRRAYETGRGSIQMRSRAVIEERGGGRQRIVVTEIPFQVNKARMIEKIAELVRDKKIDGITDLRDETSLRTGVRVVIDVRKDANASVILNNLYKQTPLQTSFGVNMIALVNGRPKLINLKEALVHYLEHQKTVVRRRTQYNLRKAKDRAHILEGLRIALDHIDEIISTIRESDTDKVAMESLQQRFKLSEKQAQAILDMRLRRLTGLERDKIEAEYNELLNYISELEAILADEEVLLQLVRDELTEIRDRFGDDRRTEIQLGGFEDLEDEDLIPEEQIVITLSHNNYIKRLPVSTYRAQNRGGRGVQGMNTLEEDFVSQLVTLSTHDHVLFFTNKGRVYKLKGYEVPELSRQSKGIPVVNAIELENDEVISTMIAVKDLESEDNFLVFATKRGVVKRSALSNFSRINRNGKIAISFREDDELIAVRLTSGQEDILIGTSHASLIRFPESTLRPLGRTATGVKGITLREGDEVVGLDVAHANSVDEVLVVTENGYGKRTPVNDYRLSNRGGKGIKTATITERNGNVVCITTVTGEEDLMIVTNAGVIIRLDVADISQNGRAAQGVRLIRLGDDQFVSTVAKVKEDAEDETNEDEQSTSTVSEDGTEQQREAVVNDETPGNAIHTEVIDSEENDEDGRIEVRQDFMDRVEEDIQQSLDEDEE
Chain of DNA gyrase (Staphylococcus aureus) (P0A0K8 2-644 limits assumed): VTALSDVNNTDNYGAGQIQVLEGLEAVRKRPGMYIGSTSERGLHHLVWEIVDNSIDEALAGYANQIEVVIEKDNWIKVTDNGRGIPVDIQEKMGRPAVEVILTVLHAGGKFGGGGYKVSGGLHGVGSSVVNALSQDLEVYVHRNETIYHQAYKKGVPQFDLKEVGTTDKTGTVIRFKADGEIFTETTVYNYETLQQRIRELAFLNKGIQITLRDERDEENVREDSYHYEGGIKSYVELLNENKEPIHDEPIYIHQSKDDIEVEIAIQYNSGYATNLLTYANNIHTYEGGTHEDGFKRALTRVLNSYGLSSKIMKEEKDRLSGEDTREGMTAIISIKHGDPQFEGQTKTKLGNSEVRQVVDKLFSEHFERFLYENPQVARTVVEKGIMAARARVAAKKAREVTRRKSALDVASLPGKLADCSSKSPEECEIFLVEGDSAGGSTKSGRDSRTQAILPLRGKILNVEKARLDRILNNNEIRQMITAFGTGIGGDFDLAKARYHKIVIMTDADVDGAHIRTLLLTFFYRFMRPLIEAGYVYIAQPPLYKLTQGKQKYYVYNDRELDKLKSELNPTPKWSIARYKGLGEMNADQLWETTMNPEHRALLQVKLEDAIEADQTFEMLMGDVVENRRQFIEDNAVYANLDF
Chain of DNA gyrase (Staphylococcus aureus) (P20831 whole entry partner): as the sequence (P20831 whole entry) above
Chain of Topoisomerase IV (P0C1U9 whole entry): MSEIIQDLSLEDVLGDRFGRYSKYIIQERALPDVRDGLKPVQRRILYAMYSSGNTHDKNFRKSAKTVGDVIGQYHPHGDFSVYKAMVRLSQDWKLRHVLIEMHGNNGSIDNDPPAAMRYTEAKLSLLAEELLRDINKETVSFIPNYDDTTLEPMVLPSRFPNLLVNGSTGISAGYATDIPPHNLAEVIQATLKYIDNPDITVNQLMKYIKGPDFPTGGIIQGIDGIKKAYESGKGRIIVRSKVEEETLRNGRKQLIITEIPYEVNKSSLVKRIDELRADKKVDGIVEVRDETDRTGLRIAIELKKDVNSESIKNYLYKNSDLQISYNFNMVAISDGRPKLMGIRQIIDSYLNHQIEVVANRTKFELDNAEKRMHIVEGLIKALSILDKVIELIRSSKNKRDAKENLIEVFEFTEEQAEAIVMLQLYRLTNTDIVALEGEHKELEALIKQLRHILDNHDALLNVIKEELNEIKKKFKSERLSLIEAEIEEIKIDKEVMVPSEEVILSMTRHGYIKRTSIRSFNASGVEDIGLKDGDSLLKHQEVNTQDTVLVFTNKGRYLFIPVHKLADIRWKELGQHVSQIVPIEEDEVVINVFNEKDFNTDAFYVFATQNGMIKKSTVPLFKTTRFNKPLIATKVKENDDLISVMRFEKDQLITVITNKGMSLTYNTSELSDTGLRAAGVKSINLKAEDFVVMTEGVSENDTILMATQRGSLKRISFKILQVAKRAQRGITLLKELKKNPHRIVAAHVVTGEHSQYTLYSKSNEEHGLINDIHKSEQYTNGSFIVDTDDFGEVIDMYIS
Chain of Topoisomerase IV (P0C1S7 whole entry): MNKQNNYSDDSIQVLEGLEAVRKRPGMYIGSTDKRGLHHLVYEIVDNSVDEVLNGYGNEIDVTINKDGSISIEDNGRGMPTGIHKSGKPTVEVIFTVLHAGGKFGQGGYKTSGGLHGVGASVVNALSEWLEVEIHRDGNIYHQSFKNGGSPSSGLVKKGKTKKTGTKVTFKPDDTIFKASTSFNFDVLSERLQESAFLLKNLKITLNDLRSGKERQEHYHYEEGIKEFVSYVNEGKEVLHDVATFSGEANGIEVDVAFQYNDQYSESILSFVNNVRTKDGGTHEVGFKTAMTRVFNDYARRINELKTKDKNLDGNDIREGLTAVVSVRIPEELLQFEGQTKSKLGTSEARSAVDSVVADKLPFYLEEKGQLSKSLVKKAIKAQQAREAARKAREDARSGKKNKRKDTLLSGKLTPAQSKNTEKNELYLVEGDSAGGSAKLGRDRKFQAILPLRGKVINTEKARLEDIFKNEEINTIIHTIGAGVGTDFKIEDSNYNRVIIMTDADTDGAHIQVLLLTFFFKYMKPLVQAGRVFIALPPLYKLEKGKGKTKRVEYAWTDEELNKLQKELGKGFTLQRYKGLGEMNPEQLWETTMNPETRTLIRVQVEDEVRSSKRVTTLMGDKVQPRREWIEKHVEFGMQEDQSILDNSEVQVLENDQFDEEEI

Compound: O=C(O)COc1ccc(NC(=O)c2cc(Br)c(Br)[nH]2)c(OCc2ccccc2)c1
- Activity [1]: 92%
- Activity [2]: 87%
- inhibition (Escherichia coli [3]): inactive
- inhibition (Staphylococcus aureus): inactive
- inhibition at 50 µM (Enterococcus faecalis; ATCC 29212, 24 h): 25%
- IC50 (DNA gyrase [4]): 0.86 µM
- Activity (Escherichia coli [5]): 84%
- inhibition (Pseudomonas aeruginosa): inactive

Compound: Cc1nc(-c2cc(NC(=O)CC(=O)NN)ccc2NC(=O)c2cc(Br)c(Br)[nH]2)no1
- Activity [1]: 98%
- Activity [2]: 80%
- inhibition at 50 µM (Escherichia coli [3]; ATCC 25922, 24 h): 16%
- inhibition (Staphylococcus aureus): inactive
- inhibition (Enterococcus faecalis): inactive
- IC50 (DNA gyrase [4]): 0.14 µM
- Activity (Escherichia coli [5]): 88%
- inhibition (Pseudomonas aeruginosa): inactive

Compound: COC(=O)CC(=O)Nc1ccc(NC(=O)c2cc(Br)c(Br)[nH]2)c(-c2noc(C)n2)c1
- Activity [1]: 100%
- inhibition (Escherichia coli [3]): inactive
- inhibition (Staphylococcus aureus): inactive
- IC50 (DNA gyrase [6]): 63 µM
- inhibition (Enterococcus faecalis): inactive
- IC50 (DNA gyrase [4]): 0.086 µM
- Activity (Escherichia coli [5]): 72%
- inhibition (Pseudomonas aeruginosa): inactive

Compound: Cc1nc(-c2cc(NC(=O)Cc3n[nH]c(=O)o3)ccc2NC(=O)c2cc(Br)c(Br)[nH]2)no1
- Activity [1]: 60%
- inhibition (Escherichia coli [3]): inactive
- inhibition (Staphylococcus aureus): inactive
- IC50 (DNA gyrase [6]): 11 µM
- inhibition (Enterococcus faecalis): inactive
- IC50 (DNA gyrase [4]): 0.045 µM
- Activity (Escherichia coli [5]): 91%
- inhibition (Pseudomonas aeruginosa): inactive

Compound: O=C(Nc1ccc(OCc2n[nH]c(=O)o2)cc1)c1cc(Br)c(Br)[nH]1
- inhibition (Escherichia coli [3]): inactive
- inhibition (Staphylococcus aureus): inactive
- inhibition (Enterococcus faecalis): inactive
- IC50 (DNA gyrase [4]): 8.6 µM
- inhibition (Pseudomonas aeruginosa): inactive

Compound: Cc1nc(-c2cc(NC(=O)CC(=O)O)ccc2NC(=O)c2cc(Br)c(Br)[nH]2)no1
- inhibition (Escherichia coli [3]): inactive
- inhibition (Staphylococcus aureus): inactive
- IC50 (DNA gyrase [6]): 1.4 µM
- inhibition (Enterococcus faecalis): inactive
- IC50 (DNA gyrase [4]): 0.02 µM
- IC50 [7]: 11 µM
- IC50 (Topoisomerase IV): 14 µM
- inhibition (Pseudomonas aeruginosa): inactive

Compound: NNC(=O)COc1ccc(NC(=O)c2cc(Br)c(Br)[nH]2)cc1
- Activity [8]: 100%

Compound: COC(=O)COc1ccc(NC(=O)c2cc(Br)c(Br)[nH]2)c(OCc2ccccc2)c1
- Activity [8]: 100%

Compound: NNC(=O)COc1ccc(NC(=O)c2cc(Br)c(Br)[nH]2)c(OCc2ccccc2)c1
- Activity [8]: 100%

Compound: O=C(Nc1ccc(OCc2n[nH]c(=O)o2)cc1OCc1ccccc1)c1cc(Br)c(Br)[nH]1
- Activity [8]: 85%
- inhibition (Escherichia coli [3]): inactive
- inhibition (Staphylococcus aureus): inactive
- inhibition (Enterococcus faecalis): inactive
- inhibition (Pseudomonas aeruginosa): inactive

From ChEMBL document CHEMBL4373663, “New N-phenyl-4,5-dibromopyrrolamides as DNA gyrase B inhibitors” (Medchemcomm, 2019)
